As usually defined, the EC50 is the concentration that produces a half-maximal response. Read a low EC50 as greater potency. For orientation: Ki means a dissociation constant, usually derived from enzyme kinetics or from competition with a known ligand.

From ChEMBL document CHEMBL1125128, “(1R,3S)-1-(aminomethyl)-3,4-dihydro-5,6-dihydroxy-3-phenyl-1H-2-benzopyran: a potent and selective D1 agonist” (J Med Chem, 1990) come the findings set out here.

Assay [1] concerns the target T1, D(2) dopamine receptor (Rattus norvegicus, UniProt P61169). The assay is described as follows: Formation of cAMP on Dopamine receptor D2 in vitro in rat intermediate lobe. The class given is functional.
Assay [2] concerns the target T1, D(2) dopamine receptor. The assay can be described thus: Binding affinity was determined by measuring the ability to displace [125I]N-(p-aminophenethyl)-spiroperidol from Dopamine receptor D2 in rat caudate (in vitro). An outline of the steps:
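Homogenized rat caudate was the tissue, and [¹²⁵I]-N-(p-aminophenethyl)spiroperidol was the radioligand displaced. Values are means with the SEM range.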

Assay [3] addresses D(1A) dopamine receptor (Rattus norvegicus, UniProt P18901). The assay can be described thus: Binding affinity was determined by measuring the ability to displace [125I]SCH-23982 from Dopamine receptor D1 in rat caudate (in vitro). An outline of the steps:
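Homogenized rat caudate was used as the tissue source. [¹²⁵I]SCH23982 was the displaced radioligand, and affinity was expressed as Ki. Values are means with the SEM range.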

Assay [4] addresses D(2) dopamine receptor (Rattus norvegicus) (UniProt P61169). The assay can be described thus: Percent intrinsic activity was determined by measuring the formation of cAMP on Dopamine receptor D2 in vitro in rat intermediate lobe. It is filed as functional.

“And” between values parts separate entries of the source, which are not always exact repeats. Equal values may be shown once.

D(2) dopamine receptor (Rattus norvegicus), sequence (P61169 whole entry): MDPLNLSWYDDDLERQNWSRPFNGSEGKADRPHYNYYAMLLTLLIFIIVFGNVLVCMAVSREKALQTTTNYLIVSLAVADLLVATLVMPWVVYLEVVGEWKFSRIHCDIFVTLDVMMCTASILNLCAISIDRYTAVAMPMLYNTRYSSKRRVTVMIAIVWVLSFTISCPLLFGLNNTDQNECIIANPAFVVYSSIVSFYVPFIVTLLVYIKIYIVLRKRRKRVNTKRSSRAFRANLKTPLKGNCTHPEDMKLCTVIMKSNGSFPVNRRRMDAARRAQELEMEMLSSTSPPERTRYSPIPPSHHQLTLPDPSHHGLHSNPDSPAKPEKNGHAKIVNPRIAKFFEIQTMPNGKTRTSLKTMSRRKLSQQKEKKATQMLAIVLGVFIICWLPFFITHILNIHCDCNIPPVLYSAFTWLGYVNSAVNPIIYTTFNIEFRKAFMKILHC
T1 sequence (P61169 whole entry): as above
D(1A) dopamine receptor, sequence (P18901 whole entry): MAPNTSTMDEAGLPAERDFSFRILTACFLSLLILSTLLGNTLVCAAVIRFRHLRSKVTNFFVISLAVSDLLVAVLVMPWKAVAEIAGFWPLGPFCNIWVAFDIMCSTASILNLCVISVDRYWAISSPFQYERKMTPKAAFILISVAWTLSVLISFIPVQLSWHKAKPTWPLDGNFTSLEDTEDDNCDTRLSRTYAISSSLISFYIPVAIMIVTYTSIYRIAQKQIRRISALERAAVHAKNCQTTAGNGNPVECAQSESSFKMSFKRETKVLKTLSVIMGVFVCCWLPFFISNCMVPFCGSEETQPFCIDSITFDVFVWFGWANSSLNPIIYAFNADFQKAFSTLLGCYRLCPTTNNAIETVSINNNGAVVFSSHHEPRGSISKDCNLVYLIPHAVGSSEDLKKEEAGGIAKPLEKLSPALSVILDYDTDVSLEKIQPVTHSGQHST

Consider `NC[C@@H]1O[C@H](c2ccccc2)Cc2c1ccc(O)c2O` (stereo in doubt; form 2) [listing 1 of 2 here], for which the EC50 in assay [1] is 10200 nM and 3910 nM. Besides, the Ki in assay [2] was 807 nM and 776 nM.

As to `NCC1OCCc2c1ccc(O)c2O` (stereo not given) [listing 1 of 3 here], the half-maximal effective concentration (EC50) in assay [1] came to 2850 nM. Further, the Ki is 4610 nM in assay [2] and 1030 nM in assay [3].

`NCC1OCCc2c1ccc(O)c2O` (stereo not given) [listing 2 of 3 here]: in assay [1], the EC50 is 2850 nM. The inhibition constant (Ki) in assay [2] came out at 4610 nM; in assay [3] it was 1030 nM.

With `NC[C@@H]1O[C@H](c2ccccc2)Cc2c1ccc(O)c2O` (stereo in doubt; form 2) [listing 2 of 2 here], the IA in assay [4] was 98% and 101%.

With `NC[C@@H]1O[C@H](c2ccccc2)Cc2c1ccc(O)c2O` (stereo in doubt; form 1) [listing 1 of 2 here], the IA in assay [4] is 101% and 98%.

`NC[C@H]1O[C@@H](c2ccccc2)Cc2c1ccc(O)c2O`: the 50% effective concentration (EC50) in assay [1] is above 10000 nM. The Ki in assay [2] was above 10000 nM.

For the molecule `NC[C@@H]1O[C@H](c2ccccc2)Cc2c1ccc(O)c2O` (stereo in doubt; form 1) [listing 2 of 2 here], in assay [1], the EC50 is 3910 nM and 10200 nM. In addition, the Ki in assay [2] was 776 nM and 807 nM.

In assay [4], `NCC1OCCc2c1ccc(O)c2O` (stereo not given) [listing 3 of 3 here] had an IA of 96%.
